Seven compounds from PubChem BioAssay can be followed below.

Calls of active or inactive are those of the source.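 The calls were made as follows, unless noted: active = visually confirmed hit in the image check and inhibition above 20%; inconclusive = visually confirmed hit but inhibition not above 20%; inactive = no visual hit in the image check.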

A short description of assay [1]: inhibitors of TNFa-induced NFkB p65 translocation, primary screen, imaging, HUVEC, MLSMR starter and 10KST1 sets (AID 438;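 active = inhibition above 20% together with a positive visual image hit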;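 also: compound added about 3h40 before a 20 min TNFalpha stimulation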;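 as to inhibition: signal is the nuclear over cytoplasmic p65 intensity ratio per well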). Particulars: HUVEC TNFa-induced p65 nuclear translocation; cell count: measured here: nuclei count (cytotoxicity indicator), at 2.08 µM; inhibition: at 2 µM, stronger effect = higher value, 0% TNFa-plus-vehicle, 100% no-TNFa wells.
Assay [2] in a line: inhibitors of mutant huntingtin aggregation, primary screen, imaging, exon1htt(103Q)mCFP cells, high-content imaging (AID 483;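 active = visual image review flags a hit and inhibition of aggregation exceeds 20%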;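 also: compound exposure lasted 3 days before fixation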;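 as to nuclei count: percent of the per-plate median nuclei count of sample wells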). Particulars: exon1htt(103Q)mCFP cell line, aggregate imaging, at 2 µM; inhibition of aggregation: stronger effect = higher value; nuclei count: measured here: cell count, toxicity.
Assay [3] in a line: inhibitors of E-selectin induction by TNFa, primary screen, imaging, HUVEC, immunofluorescence, MLSMR starter and 10KST1 sets (AID 487).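 As to inhibition: signal is fraction of cell area covered by stained E-selectin grains.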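 As to nuclei count: 100% = median nuclei count of all wells on the same plate.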 As to conditions: HUVEC TNFalpha-induced E-selectin immunofluorescence imaging, at 2 µM; inhibition: stronger effect = higher value; nuclei count: measured here: cell number, toxicity.
Assay [4] has as its target Voltage-gated potassium channel subunit beta-2 (Rattus norvegicus) (UniProt P62483). Put plainly: KvBeta enzyme negative modulators, primary screen, biochemical, NADPH fluorescence (AID 622;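 active = fluorescence slope higher than the sample average by over 3 SD, cut at about -0.22 in these data, passing the limit was not always enough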;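 also: slope of raw intensity against log time taken from 70 to 1610 s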). As to conditions: recombinant KvBeta, 4-cyanobenzaldehyde reduction, at 10 µM, stronger effect = higher value.
For assay [5] the target is unchanged. Put plainly: KvBeta positive modulators, primary screen, biochemical, NADPH fluorescence (AID 623;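 active = NADPH fluorescence slope more negative than the mean of all samples by about 3 SD, 99.7% confidence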;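 also: fluorescence intensity change per second fitted from 20 to 320 s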). Particulars: Recombinant KvBeta, NADPH fluorescence decrease slope, 10 min; at 10 µM; stronger effect = lower value.
Assay [6] concerns the target Muscarinic acetylcholine receptor M4 (Homo sapiens) (UniProt P08173). Put plainly: compounds altering M4/GIRK thallium flux, either direction, primary screen, M4 allosteric agonist project, cell-based, HEK293 M4/GIRK, BTC-AM (AID 625;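 active = fluorescence slope after compound addition differing from the mean of all tested samples at 99.7% confidence, mostly higher but some lower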;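 also: thallium influx through GIRK channels coupled to M4 in HEK293 cells with BTC-AM dye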). As to conditions: at 10 µM, actives lie on both sides. The gist of the method: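 Material: M4/GIRK1/GIRK2 stable HEK293 cell line. Medium: pH 7.3 thallium assay buffer. Dosing: single compound concentration, 10 µM final. Schedule: 1 h dye loading, 2 min kinetic read. Measured by: kinetic fluorescence with BTC-AM dye. Read-out: post-addition slope, 15–24 s, of baseline-normalized fluorescence. Benchmarks: carbachol and DMSO controls.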

The nature of assay [7]: inhibitors of Sendai virus-induced IRF3 signaling, primary screen, TLR/RLR signaling modifier project, cell-based, Sendai virus stimulus, luciferase, 10K MLSCN set (AID 602276;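 active = inhibition at or above 50% at 10 µM; inactive = inhibition below 50%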;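 also: firefly luciferase from ISG56 promoter only with Renilla not read in this screen; 0% = Sendai virus plus DMSO and 100% = medium plus DMSO without virus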). Particulars: HEK293 RL24 IRF3 luciferase reporter, at 10 µM, stronger effect = higher value.
A short description of assay [8]: inhibitors of poly I:C-induced TLR3 signaling, primary screen, cell-based, poly I:C stimulus, luciferase, 10K MLSCN set (AID 602277;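 active = inhibition of the reporter signal at or above 50%; inactive = inhibition below 50%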). Particulars: HEK293-TLR3 RL24 IRF3 luciferase reporter, at 10 µM, stronger effect = higher value.

Sequence of Muscarinic acetylcholine receptor M4 (Homo sapiens) (P08173 whole entry, looked up): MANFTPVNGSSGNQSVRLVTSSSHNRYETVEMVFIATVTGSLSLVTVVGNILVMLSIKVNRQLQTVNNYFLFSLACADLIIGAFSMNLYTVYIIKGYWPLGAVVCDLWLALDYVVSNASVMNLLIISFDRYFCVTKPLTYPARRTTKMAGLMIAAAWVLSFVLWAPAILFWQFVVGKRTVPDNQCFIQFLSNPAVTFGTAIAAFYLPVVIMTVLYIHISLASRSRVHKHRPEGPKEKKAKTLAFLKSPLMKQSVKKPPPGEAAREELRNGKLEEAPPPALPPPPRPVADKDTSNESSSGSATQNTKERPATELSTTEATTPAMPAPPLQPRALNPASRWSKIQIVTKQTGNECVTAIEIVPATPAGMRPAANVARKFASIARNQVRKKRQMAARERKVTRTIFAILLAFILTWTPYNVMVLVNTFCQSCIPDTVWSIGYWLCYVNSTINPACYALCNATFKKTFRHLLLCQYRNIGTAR
Sequence of Voltage-gated potassium channel subunit beta-2 (Rattus norvegicus) (P62483 whole entry, looked up): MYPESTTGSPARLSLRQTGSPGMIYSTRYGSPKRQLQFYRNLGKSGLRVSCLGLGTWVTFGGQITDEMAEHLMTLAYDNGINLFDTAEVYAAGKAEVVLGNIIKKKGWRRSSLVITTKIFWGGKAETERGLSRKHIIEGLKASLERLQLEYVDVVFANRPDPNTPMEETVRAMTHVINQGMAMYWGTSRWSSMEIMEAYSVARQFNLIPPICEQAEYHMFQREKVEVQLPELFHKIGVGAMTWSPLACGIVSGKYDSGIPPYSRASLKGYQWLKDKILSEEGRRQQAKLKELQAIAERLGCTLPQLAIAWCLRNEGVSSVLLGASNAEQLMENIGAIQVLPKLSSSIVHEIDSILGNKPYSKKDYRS

One may read the inhibition as the relative decrease from the control value, in per cent. Regarding `CCC(=O)N1CCNC(=O)C1CC(=O)Nc1ccc(C)c(Cl)c1` (configuration not stated), in assay [1], the cell count turned out to be 258. The inhibition in assay [1] is 3.7% (inactive); in assay [3] it was -40.7% (inactive); in assay [7] it was -5.01% (inactive); in assay [8], -2.47% (inactive). In assay [2], the inhibition of aggregation was -13.9% (inactive). In addition, the nuclei count in assay [2] was 102%; in assay [3], 88.8%. The fluorescence slope in assay [4] was -0.56 (inactive); in assay [6] it was 0.00516 (inactive). For the same compound, in assay [5], the NADPH fluorescence slope was 1.7e-05 (inactive).
For the compound `COc1ccc(C2c3c(-c4ccccc4O)n[nH]c3C(=O)N2CCc2ccc(OC)c(OC)c2)cc1` (configuration not stated), in assay [1], the cell count worked out at 644. In addition, the inhibition in assay [1] is -22.4% (inactive); in assay [3] it was -37.6% (inactive); in assay [7], 17.4% (inactive); in assay [8], 21.5% (inactive). In assay [2], the inhibition of aggregation was 17.2% (inactive). For the same compound, the results for the nuclei count in assay [2] and in assay [3] were 68.1% and 114%, respectively. The fluorescence slope in assay [4] was -0.616 (inactive); in assay [6], 0.00748 (inactive). Also, in assay [5], the NADPH fluorescence slope is 5.9e-06 (inactive).
As to `O=S(=O)(NC1=NCCC1)c1cccs1`, the cell count in assay [1] is 524. The inhibition in assay [1] is -7% (inactive); in assay [3], 27.1% (inactive); in assay [7] it was 8.22% (inactive); in assay [8], 5.63% (inactive). Further, the inhibition of aggregation in assay [2] is 11% (inactive). Moreover, the nuclei count worked out at 102% in assay [2] and 103% in assay [3]. For the same compound, the fluorescence slope was -0.353 (inactive) in assay [4] and 0.00585 (inactive) in assay [6]. Also, the NADPH fluorescence slope in assay [5] is -4.6e-05 (inactive).
As for `Cc1cc(N2C(=O)C3C4C=CC(C4)C3C2=O)ccc1Br` (configuration not stated), in assay [1], the cell count amounted to 775. Moreover, the inhibition in assay [1] is 18.7% (inactive); in assay [3], 98.6% (active); in assay [7] it was -31.9% (inactive); in assay [8], 100% (active). For the same compound, the inhibition of aggregation in assay [2] was 0.6% (inactive). Further, the nuclei count in assay [2] amounted to 110%; in assay [3], 42%. In addition, the figures for the fluorescence slope in assay [4] and in assay [6] were -0.502 (inactive) and 0.00619 (inactive), respectively. Moreover, in assay [5], the NADPH fluorescence slope was -5.3e-05 (inactive).
Consider `CCc1cc2ccc(C)cc2nc1SCC(=O)N1CCN(C(=O)c2ccco2)CC1`, for which the cell count in assay [1] came to 431. Besides, the inhibition was 4.8% (inactive) in assay [1], -49.1% (inactive) in assay [3], 11.9% (inactive) in assay [7] and 5.95% (inactive) in assay [8]. The inhibition of aggregation in assay [2] is 15.4% (inactive). Moreover, the nuclei count amounted to 106% in assay [2] and 119% in assay [3]. Also, the figures for the fluorescence slope in assay [4] and in assay [6] were -0.504 (inactive) and 0.00487 (inactive), respectively. The NADPH fluorescence slope in assay [5] was -0.000145 (inactive).
Regarding `Cc1nc(NC(=O)C2CC3CCCC(C2)C3=O)sc1C` (configuration not stated), the cell count in assay [1] was 411. Moreover, the inhibition in assay [1] is 4.4% (inactive); in assay [3], -36.5% (inactive); in assay [7] it was -54.4% (inactive); in assay [8] it was -87.2% (inactive). Moreover, in assay [2], the inhibition of aggregation was -32.5% (inactive). For the same compound, the nuclei count in assay [2] was determined as 110%; in assay [3], 106%. Further, the fluorescence slope in assay [4] was -0.581 (inactive); in assay [6], 0.00306 (inactive). In addition, the NADPH fluorescence slope in assay [5] is -4.4e-05 (inactive).
As for `Cc1ccc(-c2cc(C(=O)NCc3ccc4c(c3)OCO4)no2)cc1`, the cell count in assay [1] was determined as 382. For the same compound, the inhibition is 0.3% (inactive) in assay [1], 17% (inactive) in assay [3], -10.4% (inactive) in assay [7] and -26.2% (inactive) in assay [8]. Moreover, the inhibition of aggregation in assay [2] was 8.6% (inactive). In addition, the nuclei count in assay [2] was 92.9%; in assay [3] it was 101%. The values for the fluorescence slope in assay [4] and in assay [6] were -0.315 (inactive) and 0.00532 (inactive), respectively. For the same compound, in assay [5], the NADPH fluorescence slope is -6.4e-05 (inactive).
